MsrA inh: bovine MsrA enzyme inhibitors, primary screen, biochemical, absorbance, HTS. Methionine sulfoxide reductase A (Bos taurus). purified bovine MsrA, absorbance read-out. inhibition, % at 15.5 µM. hit rate 0.75% among 360,000. AID 651718, 2012; in the data active means inhibition above about 4.5%;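 further: 0% = vehicle wells with enzyme and 100% = reference inhibitor wells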
MC4R barr agon: MC4R agonists recruiting beta-arrestin, primary screen, cell-based, luminescence, agonist arm of biased-ligand search. Melanocortin receptor 4 (Homo sapiens), P32245. U2OS MC4R beta-arrestin complementation; percent of melanotan II response, DMSO zero. activation, % at 8.9 µM. hit rate 0.98% among 360,000. AID 540308, 2011;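 active means activation above a per-plate cutoff, the mean activation of sample wells on that plate plus 3 SD, cut at about 8% in these data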
Target sequence (P32245 whole entry, looked up): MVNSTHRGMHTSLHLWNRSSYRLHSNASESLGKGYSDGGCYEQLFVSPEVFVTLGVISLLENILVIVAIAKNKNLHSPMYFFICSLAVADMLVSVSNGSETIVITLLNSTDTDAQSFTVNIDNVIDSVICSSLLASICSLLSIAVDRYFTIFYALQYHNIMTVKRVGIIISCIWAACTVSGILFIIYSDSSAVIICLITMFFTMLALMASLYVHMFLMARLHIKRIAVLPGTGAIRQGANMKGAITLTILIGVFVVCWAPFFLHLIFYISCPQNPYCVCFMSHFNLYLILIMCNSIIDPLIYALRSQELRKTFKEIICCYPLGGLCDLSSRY
MC4R antagonist: MC4R antagonists of cAMP signaling, primary screen, cell-based, TR-FRET, antagonist arm of biased-ligand search; Melanocortin receptor 4 (Homo sapiens), P32245; MC4R-expressing cells, MTII-stimulated cAMP, LANCE TR-FRET; inhibition, % at 6.5 µM; hit rate 0.48% among 360,000; AID 540295, 2011;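 active means inhibition above its plate's cutoff, the mean of tested wells on that plate plus 3 SD, cut at about 29% in these data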;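 further: 0% = Melanotan II alone and 100% = Melanotan II plus saturating MCL0020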
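Assay system: human MC4R-expressing U2OS cells; reagent: Melanotan II stimulation of cells; dosing: 6.5 µM single dose; timing: compound 30 min, challenge 1 h, detection 1 h; signal: TR-FRET cAMP assay; replicates: one well per compound, no replicates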
MsrA act: bovine MsrA enzyme activators, primary screen, biochemical, absorbance, HTS; hit rate 0.3% among 360,000; purified bovine MsrA, absorbance read-out; Methionine sulfoxide reductase A (Bos taurus); AID 602163, 2012; activation, % at 10.6 µM; in the data active means activation above about 7.5%;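 further: 0% = vehicle and 100% = reference activator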
MC4R barr conf: MC4R beta-arrestin agonists, retest, confirmation, cell-based, luminescence, U2OS; shares compounds with MC4R barr agon; U2OS MC4R beta-arrestin recruitment; scaled DMSO 0%, Melanotan II 100%; activation, % at 8.9 µM; hit rate 31% among 2,400;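 active means mean activation across replicates above the hit cutoff set in the earlier primary screen, cut at about 8% in these data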
MOR DOR agonist: agonists of MOR-DOR heterodimerization, counter-screen for MC4R biased agonist project, cell-based, luminescence | U2OS PathHunter beta-arrestin, beta-gal luminescence; percent of deltorphin B response, DMSO zero | activation, % at 9.2 µM | hit rate 5.8% among 2,400 | AID 602194, 2012 | shares compounds with MC4R barr agon;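 active means mean activation across replicates exceeds the hit threshold derived in the earlier primary screen, cut at about 18% in these data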;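 further: 100% = deltorphin B at 0.9 µM final and 0% = DMSO alone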
Active calls of the source: *; · = not tested or not shown. In the library only some 2.3% were active in any assay of this set; here they are far more common.

SMILES | MsrA inh | MC4R barr agon | MC4R antagonist | MsrA act | MC4R barr conf | MOR DOR agonist
CCOC(=O)c1ccc(NC(=O)c2nc(S(=O)(=O)Cc3ccccc3)ncc2Cl)cc1 | 1 | -5 | -1 | 3 | · | ·
CCOc1ccc(NS(=O)(=O)c2ccc(SC)cc2)cc1 | -1 | 11* | 3 | 0 | 0 | 7
C=CCNC(=S)N/N=C/c1cn(-c2ccccc2)nc1-c1ccc(OC)cc1 | 1 | 15* | 2 | -5 | 5 | 4
Oc1ccc(-c2nnc(-c3ccc(O)cc3)nn2)cc1 | 1 | -2 | 2 | -2 | · | ·
COc1ccc(NC2=CC(=O)CC(C)(C)C2)cc1 | 3 | 0 | 2 | -2 | · | ·
CCC(C)c1ccc(C2C3=C(Nc4nc(N)[nH]c(=O)c42)c2ccccc2C3=O)cc1 (stereo not drawn) | 1 | 10* | -16 | -5 | -2 | 1
CCOc1ccc(NC(=O)Cn2nnc(C(=O)NCc3cccs3)c2N)cc1 | 1 | 3 | -2 | -1 | · | ·
COc1ccc(-c2ccc3oc(-c4ccc(OC)cc4)c(C#CCCO)c3c2)cc1 | 3 | 11* | -1 | 1 | 2 | 3
CC(Sc1ccc(S(=O)(=O)N2CCCC2)cn1)C(N)=O (stereo not drawn) | 0 | -2 | 6 | 0 | · | ·
CCOc1ccccc1NC(=O)C(OC(=O)c1ccc(CC)cc1)c1ccccc1 (stereo not drawn) | 3 | 1 | 13 | 0 | · | ·
Cc1ccc2nc(NC(=O)c3ccco3)sc2c1 | 2 | -1 | 2 | -5 | · | ·
CC1CCc2sc(C(=O)Nc3nnc(SCc4ccc(F)cc4)s3)cc2C1 (stereo not drawn) | 1 | 33* | 3 | -9 | 12* | 2
O=C(Nc1ccc(Oc2ccccc2)cc1)C1CCCN(c2ncccn2)C1 (stereo not drawn) | -1 | 9.9* | 4 | -1 | 0 | 3
NC(Cc1ccc(Cl)cc1)c1csc(NC(=O)NCCc2ccccc2)n1 (stereo not drawn) | 2 | 13* | 1 | -2 | 27* | 21*
Cc1ccc(OCCC(=O)OCC(=O)NC2CCCC(C)C2C)cc1 (stereo not drawn) | 0 | 0 | 7 | 0 | · | ·
Cc1ccc(Cn2c(S(=O)(=O)O)nc3ccccc32)cc1 | 0 | 1 | 3 | -1 | · | ·
Cc1occc1-c1nnc(SCC(=O)Nc2nc(C(C)(C)C)cs2)o1 | -1 | 12* | 21 | 0 | 4 | 6
CCC(C)Sc1nc2c(cnn2-c2ccccc2)c(=O)[nH]1 (stereo not drawn) | -2 | 11* | 7 | 0 | 3 | 2
CCOc1cc(/C=N/NC(=O)CSc2nnc(C)s2)ccc1OCc1ccccc1Cl | 0 | 11* | 13 | 0 | 5 | 7
CCCc1ccc(C(=O)Cn2nc(C(=O)O)c3ccccc3c2=O)cc1 | 1 | 10* | 6 | 0 | 4 | 5
O=C1CSC(c2ccncc2)N1Cc1ccccc1 (stereo not drawn) | 1 | -1 | -2 | -4 | · | ·
COc1ccc(Cc2nnc(NC(=O)CSc3ccccc3)s2)cc1 | 1 | 14* | -6 | -6 | 3 | 3
Cc1cccc(N2CCN(C(=S)Nc3ccc4nc(N5CCN(C)CC5)cc(C)c4c3)CC2)c1C | 0 | 11* | 7 | 2 | 13* | 13
COc1ccc(C2C(CC(=O)O)=C(O)C(=O)N2c2ccccc2)cc1 (stereo not drawn) | 0 | -3 | 2 | 0 | · | ·
Cc1ccc(OCCn2c(C)c(/C=N/n3cnnc3)c3ccccc32)cc1 | 1 | 16* | -1 | -3 | 4 | 6
COc1cc(/C=N/NC(=O)CC2(C)OCCO2)cc(Br)c1O | 4 | -2 | -1 | -3 | · | ·
Cn1c(SCC(=O)Nc2cccc(Br)c2)nnc1-c1cc2ccccc2o1 | -1 | 11* | 3 | -3 | 2 | 1
CCOc1ccc2nc(SCC(=O)NC3CCCc4ccccc43)sc2c1 (stereo not drawn) | 0 | 31* | -6 | -10 | 2 | 3
O=C(Oc1ccc2c(-c3ccccc3)cc(=O)oc2c1)c1cccs1 | -1 | 0 | -1 | -2 | · | ·
